Experimental findings from ChEMBL document CHEMBL3414514, “Synthesis and pharmacological evaluation of novel bisindole derivatives bearing oximes moiety: identification of novel proapoptotic agents” (Eur J Med Chem, 2015) are described below.

Each structure is given as a SMILES string. Calls of active or inactive are those of the source. The rule behind the calls is not given here.

Assay [1] concerns HUVEC. The assay can be described thus: Cytotoxicity against human HUVEC cells after 2 days by MTT assay. It is filed as cell-based. As to conditions: 48 h. The method, boiled down:
(§1)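 Cells grown in medium with 10% heat-inactivated FBS at 37 C under 5% CO2. Compounds dissolved in medium with 1% DMSO; controls received 1% DMSO. After 2 days, MTT (10 mg/mL) added for 4 h, formazan dissolved in DMSO and absorbance read at 570/630 nm. Survival taken relative to negative control; IC50 by Bliss method (n = 5), at least three independent experiments.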
In general terms: Formazan colour is commonly taken as a measure of viable cells.

A short description of assay [2]: Induction of apoptosis in human T24 cells assessed as caspase-3 upregulation after 24 hrs by qRT-PCR analysis. Particulars: T-24. It is filed as functional, cell-based. In short, it runs like this: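 T24 cells treated at […] for 24 h before RNA extraction. SYBR Green qRT-PCR with 500 nM primers: 2 min at 50 C, 10 min at 95 C, then 40 cycles of 15 s at 95 C and 1 min at 60 C. Expression by the ΔCt method against actin, normalized to untreated cells; run in triplicate.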
(In general: In qPCR the cycle at which signal appears reflects the starting amount.)

Assay [3] can be described thus: Cell cycle arrest in human T24 cells assessed as accumulation at G2 phase at 10 uM after 48 hrs by Rnase A/propidium iodide staining-based flow cytometry (reference value: 3.58%). It is filed as functional. As to conditions: T-24. In short, it runs like this: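 T24 cells exposed to […] for 48 h, washed with ice-cold PBS, then fixed and permeabilized overnight in ice-cold 70% ethanol. RNase A (100 mg/mL) treatment at 37 C for 30 min, then PI staining (1 mg/mL) in the dark at 4 C for 30 min. Flow cytometry gave the percentage of cells in G1, S and G2 phase.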

The subject of assay [4] is HepG2. As to the kind of experiment: Cytotoxicity against human HepG2 cells after 2 days by MTT assay. It is filed as functional, cell-based. Particulars: HepG2, 48 h. In short, it runs like this: as §1
The nature of assay [5]: Induction of apoptosis in human T24 cells assessed as caspase-8 upregulation at IC50 after 24 hrs by qRT-PCR analysis relative to control. It is filed as functional, cell-based. As to conditions: T-24.
Assay [6] has as its system T-24. The assay can be described thus: Induction of apoptosis in human T24 cells assessed as increase in caspase-9 protein expression at 20 uM after 6 to 24 hrs by Western blotting analysis. It is filed as functional, cell-based. In general terms: Immunoblotting shows a protein as a band on a membrane.
Assay [7] in a line: Cell cycle arrest in human T24 cells assessed as alteration in cyclin A level at 5 to 20 uM after 24 hrs by Western blotting analysis. As to conditions: T-24. It is filed as functional, cell-based.
Assay [8] can be described thus: Cytotoxicity against human SKOV3 cells after 2 days by MTT assay. It is filed as functional, cell-based. Particulars: SK-OV-3, 48 h. The method, boiled down:
as §1

A short description of assay [9]: Cell cycle arrest in human T24 cells assessed as reduction in CDK4 level after 24 hrs by Western blotting analysis. It is filed as functional, cell-based. As to conditions: T-24. The method, boiled down:
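T24 cells treated at […] for 24 h and lysed in ice-cold RIPA buffer with protease inhibitors and NaF. Protein measured by Bradford; 30 micrograms per lane run on 12% SDS-PAGE and transferred to PVDF. Blocked 2 h at room temperature, primary antibody overnight at 4 C, HRP secondary (1:2000) 1 h, chemiluminescence detection.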

The subject of assay [10] is T-24. As to the kind of experiment: Induction of apoptosis in human T24 cells assessed as condensed nuclei after 24 hrs by Hoechst 33258 staining-based fluorescence microscopic analysis relative to control. It is filed as functional, cell-based. The method, boiled down: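 T24 cells on cover slips treated at […] for 24 h; untreated cells as control. Fixed in 4% paraformaldehyde for 10 min, PBS washes, Hoechst 33258 for 5 min. Nuclei imaged by fluorescence microscopy, excitation 350 nm, emission 460 nm.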

Assay [11] has as its system T-24. The assay can be described thus: Induction of apoptosis in human T24 cells assessed as cytochrome C accumulation in cytosol at 20 uM after 6 to 24 hrs by Western blotting analysis. It is filed as functional, cell-based.
The subject of assay [12] is T-24. The assay can be described thus: Induction of apoptosis in human T24 cells assessed as early apoptotic cells at 10 uM after 24 hrs by annexin-V-FITC/propidium iodide staining-based flow cytometry (reference value: 2.74%). It is filed as functional.
Assay [13] relates to T-24. The assay can be described thus: Induction of apoptosis in human T24 cells assessed as necrotic cells at 20 uM after 24 hrs by annexin-V-FITC/propidium iodide staining-based flow cytometry (reference value: 1.66%). It is filed as functional.
For assay [14], the system named is T-24. The assay can be described thus: Induction of apoptosis in human T24 cells assessed as membrane blebbing at 5 to 20 uM after 24 hrs by AO/EB staining-based fluorescence microscopic analysis relative to control. It is filed as functional, cell-based. The method, boiled down: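 T24 cells seeded at 5 × 10^4 cells/mL on cover slips. Medium was replaced with fresh medium containing 10% FBS and compound at 5, 10 or 20 µM for 24 h. Cover slips were inverted onto AO/EB stain and viewed by fluorescence microscopy. Live cells score uniform green, early apoptotic green-yellow, late apoptotic orange, and necrotic orange without condensed chromatin. Untreated cells served as control.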

The IC50 is the concentration that gives 50% inhibition.

For `COc1ccc2c(c1)/C(=N\O)C(c1c[nH]c3ccc(OC)cc13)=N2`, the IC50 in [1] was above 100 µM; in assay [4], 9.92 µM; in assay [8] it was 12.5 µM. In addition, the Activity entry in assay [2] was “Dose-dependent effect”; in assay [3], 5.47%; in assay [9] it was “Dose-dependent effect”; in assay [10], “Dose-dependent effect”; in assay [12], 11.9%; in assay [13], 2.07%. Also, the fold change (FC) in [5] worked out at 8.03. In addition, the result in [6], in [11] and in assay [14] was Active. In addition, the result in [7] was inactive.
